Here are results for 2 compounds from ChEMBL document CHEMBL1240339, “Raft nanodomains contribute to Akt/PKB plasma membrane recruitment and activation” (Nat Chem Biol, 2008).

In general, inhibition refers to the percentage by which the read-out fell short of the control.

Where “and” joins values, the source holds several entries; their conditions need not be identical. Equal entries are not always repeated. Calls of active or inactive are those of the source. The rule behind the calls is not given here.

Assay type in all cases: cell-based
Assay [1] deals with Jurkat. Put plainly: Inhibition of serine palmitoyltransferase in human Jurkat JA16 cells assessed as sphingomyelin level at 25 uM after 14 to 18 hrs by fluorescence correlation spectroscopy relative to control. Also noted: scale not given: the % may be the effect or the level left.
Assay [2] deals with COS-7. Put plainly: Inhibition of serine palmitoyltransferase in african green monkey COS7 cells assessed as sphingomyelin level at 10 uM after 14 to 18 hrs by fluorescence correlation spectroscopy relative to control. The arrangement: scale not given: the % may be the effect or the level left. The note with it: Chlorocebus aethiops.
In assay [3] the target is RAC-alpha serine/threonine-protein kinase (Mus musculus) (UniProt P31750). Put plainly: Inhibition of CD-28 triggered Akt phosphorylation in mouse DWT6.11 cells assessed as enzyme phosphorylation at Thr308 by immunoblotting relative to control. The conditions noted are these: concentration not given here. In a few lines: (§1)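 DWT6.11 mouse T cells were given 25 µM myriocin for 48 h in complete medium, then serum-starved 14–18 h with 25 µM myriocin, then stimulated with CD28 monoclonal antibody. Akt Thr308 and Ser473 phosphorylation induction was quantified by immunoblotting as % of untreated cells, mean ± s.d., n = 3.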

For assay [4] the target is unchanged. Put plainly: Inhibition of CD-28 triggered Akt phosphorylation in mouse DWT6.11 cells assessed as enzyme phosphorylation at Ser473 by immunoblotting relative to control. The note with it: concentration not given here. An outline of the steps: as §1
For orientation: In western blotting, separated proteins are transferred to a membrane and probed.

Assay [5] is filed under the species Mus musculus. In words: Inhibition of CD-28 triggered Ras/MAPK in mouse DWT6.11 cells by immunoblotting analysis. An outline of the steps: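 DWT6.11 cells were pretreated with myriocin (25 µM, 48 h in complete medium, then serum-starved 14–18 h). They were stimulated or not with CD28 monoclonal antibody. The Ras/MAPK pathway was read as ERK phosphorylation by immunoblotting.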

Assay [6] is filed under the species Mus musculus. In words: Inhibition of serine palmitoyltransferase in mouse DWT6.11 cells assessed as sphingomyelin level at 25 uM after 14 to 18 hrs by fluorescence correlation spectroscopy relative to control. The arrangement: scale not given: the % may be the effect or the level left.
The species named for assay [7] is Mus musculus. In words: Inhibition of serine palmitoyltransferase in mouse DWT6.11 cells assessed as cholesterol level at 25 uM after 14 to 18 hrs by fluorescence correlation spectroscopy relative to control. The arrangement: scale not given: the % may be the effect or the level left.
Assay [8] addresses T1, Squalene synthase (Homo sapiens) (UniProt P37268).
T1 sequence (whole entry): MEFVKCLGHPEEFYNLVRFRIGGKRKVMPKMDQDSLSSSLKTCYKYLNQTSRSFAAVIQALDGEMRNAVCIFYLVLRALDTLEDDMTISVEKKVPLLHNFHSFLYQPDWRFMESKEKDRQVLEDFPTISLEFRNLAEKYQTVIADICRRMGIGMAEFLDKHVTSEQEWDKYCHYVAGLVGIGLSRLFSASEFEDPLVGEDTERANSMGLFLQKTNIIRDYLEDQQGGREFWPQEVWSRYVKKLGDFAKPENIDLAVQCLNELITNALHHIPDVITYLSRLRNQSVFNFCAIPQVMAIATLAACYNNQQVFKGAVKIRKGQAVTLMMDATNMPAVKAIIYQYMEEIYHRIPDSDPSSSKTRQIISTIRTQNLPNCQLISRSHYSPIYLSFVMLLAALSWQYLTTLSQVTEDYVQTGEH
In words: Inhibition of squalene synthase in human Jurkat JA16 cells assessed as cholesterol level at 25 uM after 14 to 18 hrs by fluorescence correlation spectroscopy relative to control. Also noted: scale not given: the % may be the effect or the level left.

For assay [9], the system named is COS-7. Put plainly: Inhibition of serine palmitoyltransferase in african green monkey COS7 cells assessed as cholesterol level at 10 uM after 14 to 18 hrs by fluorescence correlation spectroscopy relative to control. Also noted: scale not given: the % may be the effect or the level left. The note with it: Chlorocebus aethiops.
The test system of assay [10] is Jurkat. Put plainly: Inhibition of serine palmitoyltransferase in human Jurkat JA16 cells assessed as lateral diffusion of the outer membrane leaflet-linked FL-PE nanodomain at 25 uM after 14 to 18 hrs by fluorescence correlation spectroscopy.
Assay [11] deals with T2, Squalene synthase (Mus musculus) (UniProt P53798).
T2 sequence (whole entry): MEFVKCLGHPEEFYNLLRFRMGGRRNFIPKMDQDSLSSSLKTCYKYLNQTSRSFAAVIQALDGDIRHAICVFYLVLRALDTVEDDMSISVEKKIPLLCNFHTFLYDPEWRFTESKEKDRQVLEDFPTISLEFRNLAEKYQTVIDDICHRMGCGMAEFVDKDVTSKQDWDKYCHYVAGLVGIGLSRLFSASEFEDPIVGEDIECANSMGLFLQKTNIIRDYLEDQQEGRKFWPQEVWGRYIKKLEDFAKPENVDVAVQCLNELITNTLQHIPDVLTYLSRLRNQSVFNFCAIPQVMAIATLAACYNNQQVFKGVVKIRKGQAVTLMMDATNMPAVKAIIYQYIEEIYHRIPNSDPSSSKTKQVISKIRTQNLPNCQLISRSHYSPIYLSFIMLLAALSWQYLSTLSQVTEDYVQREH
In words: Inhibition of squalene synthase in mouse DWT6.11 cells assessed as cholesterol level at 5 uM after 14 to 18 hrs by fluorescence correlation spectroscopy relative to control. The arrangement: scale not given: the % may be the effect or the level left.

The target of assay [12] is T1, Squalene synthase (Homo sapiens). Put plainly: Inhibition of squalene synthase in human Jurkat JA16 cells assessed as cholesterol level at 5 uM after 14 to 18 hrs by fluorescence correlation spectroscopy relative to control. The arrangement: scale not given: the % may be the effect or the level left.
Assay [13] relates to COS-7. In words: Inhibition of squalene synthase in african green monkey COS7 cells assessed as cholesterol level at 5 uM after 14 to 18 hrs by fluorescence correlation spectroscopy relative to control. The arrangement: scale not given: the % may be the effect or the level left. The note with it: Chlorocebus aethiops.
Assay [14] addresses T2, Squalene synthase (Mus musculus). Put plainly: Inhibition of squalene synthase in mouse DWT6.11 cells assessed as sphingomyelin level at 5 uM after 14 to 18 hrs by fluorescence correlation spectroscopy relative to control. Also noted: scale not given: the % may be the effect or the level left.
In assay [15] the test system is Jurkat. In words: Inhibition of serine palmitoyltransferase in human Jurkat JA16 cells assessed as sphingomyelin level at 5 uM after 14 to 18 hrs by fluorescence correlation spectroscopy relative to control. Also noted: scale not given: the % may be the effect or the level left.
For assay [16], the system named is COS-7. In words: Inhibition of squalene synthase in african green monkey COS7 cells assessed as of cholesterol level at 5 uM after 14 to 18 hrs by fluorescence correlation spectroscopy relative to control. The note with it: Chlorocebus aethiops. Also noted: scale not given: the % may be the effect or the level left.

Chain of RAC-alpha serine/threonine-protein kinase (Mus musculus) (P31750 whole entry): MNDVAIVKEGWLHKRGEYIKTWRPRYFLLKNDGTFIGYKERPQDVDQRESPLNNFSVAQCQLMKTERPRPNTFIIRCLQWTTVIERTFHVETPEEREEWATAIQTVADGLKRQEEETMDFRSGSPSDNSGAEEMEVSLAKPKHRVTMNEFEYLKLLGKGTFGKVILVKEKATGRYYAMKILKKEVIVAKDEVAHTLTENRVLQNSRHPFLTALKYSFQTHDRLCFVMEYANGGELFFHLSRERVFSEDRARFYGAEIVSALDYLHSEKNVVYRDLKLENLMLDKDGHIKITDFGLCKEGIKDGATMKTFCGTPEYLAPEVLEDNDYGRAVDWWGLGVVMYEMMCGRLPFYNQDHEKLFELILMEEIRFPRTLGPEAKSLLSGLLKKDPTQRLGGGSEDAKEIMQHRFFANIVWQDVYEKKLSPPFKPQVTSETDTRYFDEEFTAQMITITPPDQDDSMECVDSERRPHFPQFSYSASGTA

For `CCCCCCC(=O)CCCCCC/C=C/C[C@@H](O)[C@H](O)[C@@](N)(CO)C(=O)O`, the Activity in the assay on Jurkat [1] came out at 28%; with COS-7 [2] it was 30%; in the assay filed under Mus musculus [6] it was 24%; in the assay filed under Mus musculus [7] it was 98%; in assay [8], 97%; with COS-7 [9], 92%. Further, the Activity in the assay with Jurkat [10] was 0.9 ms and 0.8 um2/s. For the same compound, the inhibition was determined as 50.8% in assay [3] and 51.2% in assay [4]. In the assay filed under Mus musculus [5], the inhibition entry was “inactive”.
Turning to `C=C(CC[C@]12O[C@H](C(=O)O)[C@@](O)(C(=O)O)[C@](C(=O)O)(O1)[C@H](OC(=O)/C=C/[C@@H](C)C[C@@H](C)CC)[C@H]2O)[C@@H](OC(C)=O)[C@H](C)Cc1ccccc1`, the Activity stood at 64% in assay [11]; 81% in assay [12]; 73% in the assay with COS-7 [13]; 103% in assay [14]; 97% with Jurkat [15]; 90% with COS-7 [16]. In addition, in the assay filed under Mus musculus [5], the inhibition result is “inactive”.
